Source: ChEMBL document CHEMBL2424525, “Synthesis of 3'-azido-2',3'-dideoxy-5-fluorouridine phosphoramidates and evaluation of their anticancer activity” (Eur J Med Chem, 2013)

Experiments:
Format in all cases: functional, cell-based
[1] = tested on: KB; test: Cytotoxicity against human KB cells after 72 hrs by SRB assay
Procedure, shortened: (§1)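 SRB assay. HeLa and KB cells were grown in RPMI 1640 and MCF-7 cells in DMEM. Cells were fixed with 50% trichloroacetic acid for 1 h at 4 °C, then washed with distilled water. Unbound dye was removed with 1% acetic acid and plates were air dried overnight. OD read at 490 nm. Survival was taken as % absorbance of untreated control. Cytarabine served as internal standard. Three independent experiments.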

[2] = tested on: HeLa; test: Cytotoxicity against human HeLa cells after 72 hrs by SRB assay; procedure, shortened: as §1
[3] = tested on: MCF7; test: Cytotoxicity against human MCF7 cells after 72 hrs by SRB assay; conditions: MCF7, 72 h; procedure, shortened: as §1

Compound: [N-]=[N+]=N[C@H]1C[C@H](n2cc(F)c(=O)[nH]c2=O)O[C@@H]1CO
- IC50 [1]: 8.11 µM
- IC50 [2]: 11.1 µM
- IC50 [3]: 10.3 µM

Compound: [N-]=[N+]=NCCCCNP(=O)(OC[C@H]1O[C@@H](n2cc(F)c(=O)[nH]c2=O)C[C@@H]1N=[N+]=[N-])Oc1ccc(Cl)cc1 (stereo not given in full)
- IC50 [1]: 46.6 µM
- IC50 [2]: 35.5 µM
- IC50 [3]: 22.4 µM

Compound: COC(=O)[C@H](C)NP(=O)(OC[C@H]1O[C@@H](n2cc(F)c(=O)[nH]c2=O)C[C@@H]1N=[N+]=[N-])Oc1ccc(Cl)cc1 (stereo not given in full)
- IC50 [1]: > 100 µM
- IC50 [2]: 38.4 µM
- IC50 [3]: 38.4 µM

Compound: CNP(=O)(OC[C@H]1O[C@@H](n2cc(F)c(=O)[nH]c2=O)C[C@@H]1N=[N+]=[N-])Oc1ccc(Cl)cc1 (stereo not given in full)
- IC50 [1]: 8.64 µM
- IC50 [2]: 8.43 µM
- IC50 [3]: 4.42 µM

Compound: CCNP(=O)(OC[C@H]1O[C@@H](n2cc(F)c(=O)[nH]c2=O)C[C@@H]1N=[N+]=[N-])Oc1ccc(Cl)cc1 (stereo not given in full)
- IC50 [1]: 1.64 µM
- IC50 [2]: 1.64 µM
- IC50 [3]: 1.88 µM

Compound: [N-]=[N+]=N[C@H]1C[C@H](n2cc(F)c(=O)[nH]c2=O)O[C@@H]1COP(=O)(NCC(F)(F)F)Oc1ccc(Cl)cc1 (stereo not given in full)
- IC50 [1]: 40.5 µM
- IC50 [2]: 43.9 µM
- IC50 [3]: 23.9 µM

Compound: CCCNP(=O)(OC[C@H]1O[C@@H](n2cc(F)c(=O)[nH]c2=O)C[C@@H]1N=[N+]=[N-])Oc1ccc(Cl)cc1 (stereo not given in full)
- IC50 [1]: 26.9 µM
- IC50 [2]: 25.9 µM
- IC50 [3]: 27.2 µM

Compound: C=CCNP(=O)(OC[C@H]1O[C@@H](n2cc(F)c(=O)[nH]c2=O)C[C@@H]1N=[N+]=[N-])Oc1ccc(Cl)cc1 (stereo not given in full)
- IC50 [1]: 8.59 µM
- IC50 [2]: 9.98 µM
- IC50 [3]: 10.4 µM

Compound: C#CCNP(=O)(OC[C@H]1O[C@@H](n2cc(F)c(=O)[nH]c2=O)C[C@@H]1N=[N+]=[N-])Oc1ccc(Cl)cc1 (stereo not given in full)
- IC50 [1]: 3.81 µM
- IC50 [2]: 4.21 µM
- IC50 [3]: 5.41 µM

Compound: [N-]=[N+]=NCCCNP(=O)(OC[C@H]1O[C@@H](n2cc(F)c(=O)[nH]c2=O)C[C@@H]1N=[N+]=[N-])Oc1ccc(Cl)cc1 (stereo not given in full)
- IC50 [1]: 99.3 µM
- IC50 [2]: 96.2 µM
- IC50 [3]: 33.1 µM

Compound: CCCCNP(=O)(OC[C@H]1O[C@@H](n2cc(F)c(=O)[nH]c2=O)C[C@@H]1N=[N+]=[N-])Oc1ccc(Cl)cc1 (stereo not given in full)
- IC50 [1]: 38.7 µM
- IC50 [2]: 32.9 µM
- IC50 [3]: 41.8 µM

Compound: Nc1ccn([C@@H]2O[C@H](CO)[C@@H](O)[C@@H]2O)c(=O)n1 [CYTARABINE]
- IC50 [2]: 3.54 µM

Compound: O=c1[nH]c(=O)n([C@H]2C[C@H](O)[C@@H](CO)O2)cc1F [FLOXURIDINE]
- IC50 [1]: 8.69 µM
- IC50 [2]: 6.5 µM
- IC50 [3]: 12.2 µM

Compound: O=c1[nH]cc(F)c(=O)[nH]1 [FLUOROURACIL]
- IC50 [1]: 4.84 µM
- IC50 [2]: 6.23 µM
- IC50 [3]: 6.53 µM
